Active and inactive are the calls of the source. No cut-off for these calls is given here.
How the values were obtained:
[1] = Inhibition of quorum sensing system in Pseudomonas aeruginosa MH602 PlasB::gfp at 250 uM incubated for 15 hrs by GFP reporter gene assay
Summary of the method: (§1)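 Reporter strain P. aeruginosa PlasB::gfp (PAMH602) makes its own AHL; lasB promoter drives GFP-ASV. Cultures incubated with compound over 250–31.25 µM at 37 °C for 15 h, then GFP fluorescence read at 535 nm. QSI expressed as % relative to untreated PAMH602 negative control. Furanone positive control.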

[2] = Inhibition of quorum sensing system in Pseudomonas aeruginosa MH602 PlasB::gfp at 125 uM incubated for 15 hrs by GFP reporter gene assay; summary of the method: as §1
[3] = Inhibition of quorum sensing system in Pseudomonas aeruginosa MH602 PlasB::gfp at 62.5 uM incubated for 15 hrs by GFP reporter gene assay; summary of the method: as §1
[4] = Inhibition of quorum sensing system in Pseudomonas aeruginosa MH602 PlasB::gfp at 31.25 uM incubated for 15 hrs by GFP reporter gene assay; summary of the method: as §1
Pseudomonas aeruginosa [5] = experiment: Toxicity in Pseudomonas aeruginosa MH602 PlasB::gfp assessed as inhibition of bacterial growth at 250 uM incubated for 15 hrs by spectrophotometry; type: organism-based; details: MH602, 15 h, read-out: GI
Pseudomonas aeruginosa [6] = experiment: Toxicity in Pseudomonas aeruginosa MH602 PlasB::gfp assessed as inhibition of bacterial growth at 125 uM incubated for 15 hrs by spectrophotometry; type: organism-based; details: MH602, 15 h, read-out: GI
Pseudomonas aeruginosa [7] = experiment: Toxicity in Pseudomonas aeruginosa MH602 PlasB::gfp assessed as inhibition of bacterial growth at 62.5 uM incubated for 15 hrs by spectrophotometry; type: organism-based; details: MH602, 15 h, read-out: GI
Pseudomonas aeruginosa [8] = experiment: Toxicity in Pseudomonas aeruginosa MH602 PlasB::gfp assessed as inhibition of bacterial growth at 31.25 uM incubated for 15 hrs by spectrophotometry; type: organism-based; details: MH602, 15 h, read-out: GI
Pseudomonas aeruginosa [9] = experiment: Inhibition of biofilm formation in Pseudomonas aeruginosa PAO1 at 250 uM incubated for 6 hrs by crystal violet staining based method; type: functional; details: for inhibition at 250 µM: PAO1, 6 h
Summary of the method: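 P. aeruginosa PA01 biofilm. Cultures grown with or without test compound for 6 h. Biofilm biomass quantified by crystal violet staining (OD550). % inhibition calculated relative to DMSO control.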

Row | Structure (SMILES) | inhibition [1] | inhibition [2] | inhibition [3] | inhibition [4] | inhibition at 250 µM (Pseudomonas aeruginosa [5]) | inhibition at 125 µM (Pseudomonas aeruginosa [6]) | inhibition at 62.5 µM (Pseudomonas aeruginosa [7]) | inhibition at 31.25 µM (Pseudomonas aeruginosa [8]) | inhibition at 250 µM (Pseudomonas aeruginosa [9]) | inhibition (Pseudomonas aeruginosa [9])
1 | O=C1C=C(Br)/C(=C/Br)O1 | 87.5% | 83.1% | 77% | 65.9% | > 30% | > 30% | > 30% | 15 to 30% | 87.9% | –
2 | C=C1NC(=O)C=C1c1cccc(Cl)c1 | 73.3% | 69.4% | 54.7% | 26.3% | ≤ 15% | ≤ 15% | ≤ 15% | ≤ 15% | 47.3% | –
3 | O=C1C=C(c2ccc(F)cc2)CN1 | 63% | 40.2% | 28.7% | 27.1% | ≤ 15% | ≤ 15% | ≤ 15% | ≤ 15% | – | inactive
4 | C=C1NC(=O)C=C1c1ccc(C)cc1 | 80.5% | 78.7% | 72.3% | 36.5% | ≤ 15% | ≤ 15% | ≤ 15% | ≤ 15% | – | –
5 | C=C1NC(=O)C=C1c1ccc(OC)cc1 | 74.4% | 62.7% | 44.5% | 37% | 15 to 30% | ≤ 15% | ≤ 15% | ≤ 15% | 38.8% | –
6 | C=C1NC(=O)C(C)=C1c1ccccc1F | 54.8% | 48.8% | 31.7% | 28.8% | ≤ 15% | ≤ 15% | ≤ 15% | ≤ 15% | – | –
7 | C=C1NC(=O)C(C)=C1c1ccc(Br)cc1 | 59.6% | 45.2% | 38.1% | 33.7% | ≤ 15% | ≤ 15% | ≤ 15% | ≤ 15% | – | –
8 | C=C1NC(=O)C=C1c1ccc(C(=O)O)cc1 | 68% | 50.8% | 33.6% | 19.6% | ≤ 15% | ≤ 15% | ≤ 15% | ≤ 15% | 12.9% | –
9 | C=C1NC(=O)C=C1c1ccc([N+](=O)[O-])cc1 | 80.9% | 69.9% | 63.5% | 51.3% | 15 to 30% | ≤ 15% | ≤ 15% | ≤ 15% | 57.2% | –
10 | C=C1NC(=O)C=C1c1cccc(F)c1 | 72.8% | 66.5% | 52.9% | 39.5% | ≤ 15% | ≤ 15% | ≤ 15% | ≤ 15% | 55.2% | –
11 | O=C1C=C(c2ccc(Br)cc2)/C(=C/Br)N1 | 82.3% | 53.9% | 53.5% | 38.2% | > 30% | > 30% | 15 to 30% | ≤ 15% | – | –
12 | O=C1C=C(c2ccsc2)CN1 | 72.1% | 49.3% | 26.6% | 24.7% | ≤ 15% | ≤ 15% | ≤ 15% | ≤ 15% | – | inactive
13 | C=C1NC(=O)C=C1c1ccccc1 | 71.5% | 59% | 31.6% | 19.6% | ≤ 15% | ≤ 15% | ≤ 15% | ≤ 15% | 47.6% | –
14 | C=C1NC(=O)C(C)=C1c1ccc(Cl)cc1 | 47.7% | 38.2% | 33.2% | 23.7% | ≤ 15% | ≤ 15% | ≤ 15% | ≤ 15% | – | –
15 | C=C1NC(=O)C(C)=C1c1cccc(C(F)(F)F)c1 | 47.2% | 47% | 33.2% | 26.3% | ≤ 15% | ≤ 15% | ≤ 15% | ≤ 15% | – | –
16 | C=C1NC(=O)C=C1c1ccccc1Cl | 72% | 69.7% | 58.3% | 37.8% | ≤ 15% | ≤ 15% | ≤ 15% | ≤ 15% | – | –
17 | O=C1C=C(c2ccccc2)/C(=C/Br)N1 | 84.8% | 77.8% | 66.6% | 56.8% | > 30% | > 30% | 15 to 30% | ≤ 15% | – | –

The next lines start with results.

Row | inhibition [1] | inhibition [2] | inhibition [3] | inhibition [4] | Structure (SMILES) | inhibition at 250 µM (Pseudomonas aeruginosa [5]) | inhibition at 125 µM (Pseudomonas aeruginosa [6]) | inhibition at 62.5 µM (Pseudomonas aeruginosa [7]) | inhibition at 31.25 µM (Pseudomonas aeruginosa [8]) | inhibition at 250 µM (Pseudomonas aeruginosa [9]) | inhibition (Pseudomonas aeruginosa [9])
18 | 52.8% | 48.4% | 45.8% | 11.2% | C=C1C(c2ccc(Br)cc2)=CC(=O)N1c1ccc(C(F)(F)F)cc1 | ≤ 15% | ≤ 15% | ≤ 15% | ≤ 15% | 37.5% | –
19 | 72% | 69.7% | 58.3% | 37.8% | C=C1NC(=O)C=C1c1ccccc1F | ≤ 15% | ≤ 15% | ≤ 15% | ≤ 15% | 51.3% | –
20 | 65% | 62.8% | 53.3% | 29.6% | C=C1C(c2ccccc2F)=CC(=O)N1c1ccc(C)cc1 | ≤ 15% | ≤ 15% | ≤ 15% | ≤ 15% | 49.3% | –
21 | 58.7% | 58.1% | 31.3% | 11.2% | C=C1C(c2ccc(Br)cc2)=CC(=O)N1c1ccc(S(C)(=O)=O)cc1 | 15 to 30% | ≤ 15% | ≤ 15% | ≤ 15% | 10.3% | –
22 | 55.3% | 34.2% | 33.5% | 38.2% | C=C1C(c2ccccc2F)=CC(=O)N1CCCC | ≤ 15% | ≤ 15% | ≤ 15% | ≤ 15% | 52.2% | –
23 | 67.4% | 55.6% | 42.8% | 34.1% | C=C1C(c2ccc(Br)cc2)=CC(=O)N1c1csc2ccccc12 | 15 to 30% | ≤ 15% | ≤ 15% | ≤ 15% | 13.2% | –
24 | 64.4% | 57.3% | 49.6% | 38.7% | C=C1C(c2ccccc2F)=CC(=O)N1c1cccc(Cl)c1 | ≤ 15% | ≤ 15% | ≤ 15% | ≤ 15% | 46.9% | –
25 | 61.6% | 52.6% | 42.7% | 15.2% | C=C1C(c2ccc(Br)cc2)=CC(=O)N1c1ccc(C)cc1 | 15 to 30% | ≤ 15% | ≤ 15% | ≤ 15% | 16.3% | –
26 | 86.3% | 81.3% | 75% | 61.5% | O=C1C=C(c2ccccc2F)/C(=C/Br)N1 | > 30% | > 30% | 15 to 30% | ≤ 15% | – | –
27 | 57.9% | 49.7% | 34.5% | 9.23% | C=C1C(c2ccc(Br)cc2)=CC(=O)N1c1ccc(F)cc1 | ≤ 15% | ≤ 15% | ≤ 15% | ≤ 15% | 27.7% | –
28 | 50.5% | 43.3% | 34.7% | 29.3% | C=C1C(c2ccccc2F)=CC(=O)N1c1cccc(Br)c1 | ≤ 15% | ≤ 15% | ≤ 15% | ≤ 15% | 40.8% | –
29 | 59.1% | 39.7% | 25.5% | 25.3% | C=C1C(c2ccccc2F)=CC(=O)N1c1cccc(C)c1 | ≤ 15% | ≤ 15% | ≤ 15% | ≤ 15% | 42% | –
30 | 55.2% | 52.4% | 47.5% | 27% | C=C1C(c2ccccc2F)=CC(=O)N1Cc1ccccc1 | ≤ 15% | ≤ 15% | ≤ 15% | ≤ 15% | – | –

Reference: ChEMBL document CHEMBL4316620, “Dihydropyrrolones as bacterial quorum sensing inhibitors” (Bioorg Med Chem Lett, 2019)
